# Test results from publication PMC4681692 (Child's nervous system : ChNS : official journal of the …, 2015).
# Like-named read-outs stand apart in the source and are kept apart here.
# Columns and labels:
# [1] = tested on: children with recurrent central nervous system (CNS) malignancies; settings: in vivo
# [2] = Plasma pharmacokinetics of weekly MK-0752, dose 1 course 1; format: in vivo; settings: human, oral, both dose levels
# Procedure, shortened: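 Children with recurrent CNS tumours took oral test compound capsules once weekly at 1,000 or 1,400 mg/m2, in 28-day courses. Heparinised blood was drawn before dose 1 of course 1 and at 1, 2, 3, 6, 8 (±2), 24 (±4) and 48 h after it. Plasma drug was measured by validated LC-MS/MS and analysed non-compartmentally. β came from the last two measurable points, and t1/2 = ln(2)/β.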
# [3] = tested on: NOTCH1 cleavage (NICD1) in PBMCs; assay: NICD1 expression in PBMCs by Western blot; format: in vivo, human; settings: for patients with NICD1 expression decreased from baseline: PBMCs
# recurrent CNS tumors [4] = assay: Tumor response in phase I trial of weekly MK-0752; format: in vivo, human
# Procedure, shortened: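 The oral test compound was given once weekly at 1,000 or 1,400 mg/m2 in 28-day courses, using a rolling-6 design. Disease was assessed at baseline, after course 2 and after every other course thereafter. Patients got up to 6 courses unless disease progressed, and those with stable disease after 6 courses could receive up to 13 more.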
# amyloid peptide levels = settings: animal models; cited from earlier work
# [5] = cited from earlier work; for t1/2: adults
# [6] = tested on: refractory adult solid tumors; settings: cited from earlier work
# NOTCH = settings: adults, weekly administration; cited from earlier work
# [7] = tested on: children with recurrent CNS tumors; settings: 3-days-on/4-days-off schedule; cited from earlier work
# [8] = children, 3-days-on/4-days-off schedule; cited from earlier work
# recurrent CNS tumors [9] = settings: children, 3-days-on/4-days-off schedule; cited from earlier work
# advanced breast cancer = settings: with docetaxel, MK-0752 days 1-3, of 30 evaluable patients; cited from earlier work
# NOTCH pathway genes = settings: healthy adults, once weekly dosing; cited from earlier work
# glioblastoma cell lines = settings: combination with Akt inhibitor MK-2206, compared to monotherapy; cited from earlier work
# [10] = tested on: platinum-resistant ovarian carcinoma xenograft model; settings: cited from earlier work
smiles,measurement,setting,value
O=C(O)CC[C@H]1CC[C@@](c2cc(F)ccc2F)(S(=O)(=O)c2ccc(Cl)cc2)CC1 [MK-0752],ALT increase,[1]; human,2
same,AST increase,[1]; human,2
same,Allergic rhinitis,[1]; human,1
same,Anorexia,[1]; human,1
same,Diarrhea,[1]; human,4
same,Dizziness,[1]; human,1
same,Dry skin,[1]; human,1
same,Fatigue,[1]; human,1
same,Hyperglycemia,[1]; human,1
same,Hypermagnesemia,[1]; human,1
same,Hypoalbuminemia,[1]; human,2
same,Hypokalemia,[1]; human,1
same,Hypomagenesemia,[1]; human,2
same,Hypophosphatemia,[1]; human,2
same,Hypotension,[1]; human,1
same,Increased Hemoglobin,[1]; human,1
same,Leukopenia,[1]; human,2
same,Nausea,[1]; human,1
same,Vomiting,[1]; human,2
same,grade 4 toxicities,[1]; human,no grade 4 toxicities
same,Non-dose-limiting grade 3 toxicities,[1],"lymphopenia, neutropenia, and anemia"
same,dose-limiting diarrhea and GI toxicity,[1],not observed
same,half-life,"[2]; median t1/2, all 10 patients",21.7 h
same,half-life,"[2]; t1/2 (range), all 10 patients",9.8 to 42.2 h
same,change in NICD expression in PBMCs,"[3]; 24 hours after the higher dose (1,400 mg)",dose-dependent decrease
same,patients with NICD1 expression decreased from baseline,"[3]; 24 hours post MK-0752, 1,000 and 1,400 mg/m^2",6 of 7
same,patients with NICD1 expression decreased from baseline,"[3]; 24 hours post MK-0752, treated at 1,400 mg/m^2 (n=3)",all three
same,patients with prolonged SD (6 and 10 cycles),"recurrent CNS tumors [4]; all evaluable patients, weekly schedule",2 of 9
same,objective responses,"recurrent CNS tumors [4]; weekly 1,000 and 1,400 mg/m^2",No objective responses
same,blood-brain barrier penetration,amyloid peptide levels,penetrate the blood-brain barrier
same,reduction of amyloid peptide levels,amyloid peptide levels,50%
same,Cmax,"[5]; adults receiving 1,800 mg (~1,040 mg/m^2) weekly",84.2 µg/mL
same,t1/2,"[5]; weekly 1,800 mg (~1,040 mg/m^2)",13.8 h
same,t1/2,"[5]; weekly 2,400 mg (~1,400 mg/m^2)",16.2 h
same,duration of CR,"[6]; one adult patient with anaplastic astrocytoma, 1,800 mg once weekly",> 1 year
same,duration of SD,"[6]; one adult patient with glioblastoma multiforme, 4,200 mg once weekly",> 1 year
same,dose achieving target inhibition,NOTCH,"3,200 mg"
same,dose-limiting toxicity preventing dose escalation beyond 260 mg/m^2,[7],dose-limiting elevations of AST and ALT
same,well-tolerated dose,[7],260 mg/m^2
same,t1/2,[8],11.4 h
same,evaluable patients with prolonged SD (3 and 4 cycles),recurrent CNS tumors [9],2 of 17
same,patients with PR,advanced breast cancer,9
same,patients with SD,advanced breast cancer,11
same,duration of decreased expression of NOTCH pathway genes,NOTCH pathway genes,at least 96 hours
O=S1(=O)N[C@@]2(CN1CC(F)(F)F)[C@@H]1CC[C@H]2Cc2ccc(/C=C/CN3CCC(C(F)(F)F)CC3)cc2C1 [MRK003],effect of combination on migratory and invasive potential of glioblastoma,glioblastoma cell lines,synergistic inhibition
same,combination effect with paclitaxel,[10],synergy
